ChEMBL document CHEMBL1126849, “Synthesis of A-ring fluorinated derivatives of (17 alpha,20E/Z)-[125I]iodovinylestradiols: effect on receptor binding and receptor-mediated target tissue uptake” (J Med Chem, 1993)

Molecular target: T1, Estrogen receptor (Mus musculus) (UniProt O08537+P19785)
Assay: Relative binding affinity (RBA) for murine cytoplasmic estrogen receptor at 4C for 2 hr
Type: protein assay
How it was run: (§1)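 Murine uterine cytoplasmic extract incubated 2 h at 4 °C or at 25 °C with 20 nM [3H]estradiol and competitors at 2 nM–20 μM. RBA is taken as 100 × the ratio of competitor to unlabeled estradiol concentration needed for 50% competition of specific [3H]estradiol binding.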

T1 sequence (O08537 whole entry, looked up): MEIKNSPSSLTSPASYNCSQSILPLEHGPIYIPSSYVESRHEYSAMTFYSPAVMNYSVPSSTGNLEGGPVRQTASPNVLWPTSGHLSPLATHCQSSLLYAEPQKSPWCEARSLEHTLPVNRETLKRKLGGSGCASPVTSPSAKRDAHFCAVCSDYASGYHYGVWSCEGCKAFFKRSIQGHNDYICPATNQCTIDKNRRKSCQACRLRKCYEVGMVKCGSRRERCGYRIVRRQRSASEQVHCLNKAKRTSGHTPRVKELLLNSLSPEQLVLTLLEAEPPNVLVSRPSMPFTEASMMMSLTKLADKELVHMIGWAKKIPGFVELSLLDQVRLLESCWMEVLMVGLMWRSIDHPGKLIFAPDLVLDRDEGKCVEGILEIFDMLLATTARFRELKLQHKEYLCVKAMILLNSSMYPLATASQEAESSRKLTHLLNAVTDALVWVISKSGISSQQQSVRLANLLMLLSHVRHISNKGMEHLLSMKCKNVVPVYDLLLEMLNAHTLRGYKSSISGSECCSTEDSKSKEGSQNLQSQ
T1 sequence (P19785 whole entry, looked up): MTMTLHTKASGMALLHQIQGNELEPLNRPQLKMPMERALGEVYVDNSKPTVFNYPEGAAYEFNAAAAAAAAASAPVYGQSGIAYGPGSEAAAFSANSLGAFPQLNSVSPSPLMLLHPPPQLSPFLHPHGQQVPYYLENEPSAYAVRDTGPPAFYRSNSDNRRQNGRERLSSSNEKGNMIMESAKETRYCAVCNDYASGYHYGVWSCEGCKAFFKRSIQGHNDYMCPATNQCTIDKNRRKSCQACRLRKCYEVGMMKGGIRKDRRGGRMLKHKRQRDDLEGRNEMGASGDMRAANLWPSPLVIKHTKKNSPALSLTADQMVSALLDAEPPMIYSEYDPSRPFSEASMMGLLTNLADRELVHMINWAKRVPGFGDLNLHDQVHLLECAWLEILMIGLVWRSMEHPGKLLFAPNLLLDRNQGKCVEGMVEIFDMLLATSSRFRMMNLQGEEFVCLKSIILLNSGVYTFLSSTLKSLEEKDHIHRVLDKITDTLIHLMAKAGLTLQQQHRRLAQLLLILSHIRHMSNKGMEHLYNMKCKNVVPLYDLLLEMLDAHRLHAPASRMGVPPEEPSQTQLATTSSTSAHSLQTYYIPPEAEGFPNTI

How did the RBA turn out when `C#C[C@]1(O)CC[C@H]2[C@@H]3CCc4c(ccc(O)c4F)[C@H]3CC[C@@]21C` was run?
The RBA was 80.

Molecular target: T1, Estrogen receptor (Mus musculus)
Assay: Relative binding affinity (RBA) against murine cytoplasmic estrogen receptor incubated at 0-4 degree Celsius for 18 hours
Type: protein assay
How it was run: (§2)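 Competitive binding on murine uterine cytoplasmic extract with 20 nM [3H]estradiol and competitor steroids at 2 nM–20 μM, incubated 18 h at 0–4 °C. RBA = 100 × ratio of […] concentration giving 50% competition for specific binding. Mean of three experiments with SD.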

With `C=C[C@]1(O)CC[C@H]2[C@@H]3CCc4c(ccc(O)c4F)[C@H]3[C@@H](OC)C[C@@]21C` as the compound, how does the RBA read?
Its RBA is 16.7.

Which RBA does the source give for `CO[C@H]1C[C@@]2(C)[C@@H](CC[C@@]2(O)/C=C/I)[C@@H]2CCc3cc(O)ccc3[C@H]21` here?
The RBA was 27.7.

Which RBA does the source give for `C=C[C@]1(O)CC[C@H]2[C@@H]3[C@H](C)Cc4c(ccc(O)c4F)[C@H]3CC[C@@]21C` here?
The RBA was 62.4.

`CO[C@H]1C[C@@]2(C)[C@@H](CC[C@@]2(O)/C=C\I)[C@@H]2CCc3cc(O)ccc3[C@H]21` was tested. Which RBA did it give?
Its RBA is 32.

How did the RBA turn out when `C[C@@H]1Cc2cc(O)ccc2[C@H]2CC[C@@]3(C)[C@@H](CC[C@@]3(O)/C=C/I)[C@H]12` was run?
Its RBA is 43.2.

`C=C[C@]1(O)CC[C@H]2[C@@H]3[C@H](C)Cc4cc(O)ccc4[C@H]3CC[C@@]21C` was tested. Which RBA did it give?
The RBA was 73.1.

How did the RBA turn out when `C=C[C@]1(O)CC[C@H]2[C@@H]3CCc4cc(O)ccc4[C@H]3[C@@H](OC)C[C@@]21C` was run?
Its RBA is 15.3.

With `C[C@]12CC[C@@H]3c4ccc(O)cc4CC[C@H]3[C@@H]1CC[C@@]2(O)/C=C\I` as the compound, how does the RBA read?
Its RBA is 46.7.

For `C=C[C@]1(O)CC[C@H]2[C@@H]3CCc4c(ccc(O)c4F)[C@H]3CC[C@@]21C`, which RBA is on record?
The RBA was 119.

`C=C[C@]1(O)CC[C@H]2[C@@H]3CCc4cc(O)c(F)cc4[C@H]3[C@@H](OC)C[C@@]21C` was tested. Which RBA did it give?
Its RBA is 15.9.

How did the RBA turn out when `C=C[C@]1(O)CC[C@H]2[C@@H]3CCc4cc(O)c(F)cc4[C@H]3CC[C@@]21C` was run?
Its RBA is 64.3.

For `C=C[C@]1(O)CC[C@H]2[C@@H]3[C@H](C)Cc4cc(O)c(F)cc4[C@H]3CC[C@@]21C`, which RBA is on record?
The RBA was 33.3.

`C[C@@H]1Cc2cc(O)ccc2[C@H]2CC[C@@]3(C)[C@@H](CC[C@@]3(O)/C=C\I)[C@H]12` was tested. Which RBA did it give?
Its RBA is 44.9.

`C[C@]12CC[C@@H]3c4ccc(O)cc4CC[C@H]3[C@@H]1CC[C@@]2(O)/C=C/I` was tested. Which RBA did it give?
The RBA was 39.7.

Molecular target: T1, Estrogen receptor (Mus musculus)
Assay: Relative binding affinity (RBA) for murine cytoplasmic estrogen receptor at 4C for 18 hr
Type: protein assay
How it was run: as §2

How did the RBA turn out when `C#C[C@]1(O)CC[C@H]2[C@@H]3CCc4c(ccc(O)c4F)[C@H]3CC[C@@]21C` was run?
The RBA was 119.

Molecular target: T1, Estrogen receptor (Mus musculus)
Assay: Relative binding affinity (RBA) for murine cytoplasmic estrogen receptor at 25 degree C for 2 hr
Type: protein assay
How it was run: as §1

`C#C[C@]1(O)CC[C@H]2[C@@H]3CCc4c(ccc(O)c4F)[C@H]3CC[C@@]21C` was tested. Which RBA did it give?
The RBA was 166.
